Here are results for 19 compounds from ChEMBL document CHEMBL1154737, “Design, synthesis, and biological evaluation of substituted naphthalene imides and diimides as anticancer agent” (J Med Chem, 2009).

One may read the pIC50 as the negative decadic logarithm of the IC50, by convention in mol/L. By pEC50 is commonly meant the negative decadic logarithm of the EC50, by convention in mol/L. Higher therefore signals a low EC50.

In data set [1] the test system is SH-SY5Y. Put plainly: Cytotoxicity against human SH-SY5Y assessed as decrease in ERK1 phosphorylation at 5 uM after 20 hrs by Western blotting. The format is functional, cell-based. In short, it runs like this:
(§1)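 SH-SY5Y cells treated 20 h with 5 μM, then harvested. Protein content and phosphorylation status in cell extracts read by Western blotting at 50 μg protein per lane.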
(A western blot detects proteins with antibodies after separation by electrophoresis.)

In data set [2] the test system is CCRF-CEM. Put plainly: Cytotoxicity against human CCRF-CEM cells after 72 hrs by MTT assay. The format is functional, cell-based. The essentials:
(§2)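 MTT growth-inhibition assay on SKBR-3 breast cancer and CEM leukemia cells, 72 h exposure over 0.1–10 μM. IC50 is the concentration giving 50% growth inhibition, derived by linear regression and reported as a mean of six experiments. Single-concentration entries are taken at 10 μM, the top of the range.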
Background: Tetrazolium assays rely on reduction of a dye to a coloured formazan, in cell work by metabolically active cells.

The test system of data set [3] is Jurkat. Put plainly: Induction of apoptosis in human Jurkat T cells assessed as caspase 3 activation at 5 uM after 24 hrs by DEVDase activity assay. The format is functional, cell-based. The essentials: (§3)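 SH-SY5Y neuroblastoma, H9c2 heart and Jurkat T cells treated 24 h with 5 μM. Caspase (DEVDase) activation measured, reported as mean ± SEM of triplicates.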

Data set [4] has as its system HL-60. Put plainly: Induction of apoptosis in human HL60 cells assessed as decrease in procaspase 3 level at 5 uM after 4 hrs by Western blotting. The format is functional, cell-based. In short, it runs like this:
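HL60 cells incubated 4 h with 5 μM. Extracted proteins analysed by Western blot for the 32 kDa procaspase 3 precursor and its active proteolytic fragment.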

The subject of data set [5] is SH-SY5Y. Put plainly: Cytotoxicity against human SH-SY5Y after 72 hrs by trypan blue exclusion assay. The format is functional, cell-based. The essentials:
(§4)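 SH-SY5Y neuroblastoma cells incubated with compounds at 1 to 5 μM for the indicated times up to 72 h. Viable cells counted by dye exclusion.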

For data set [6], the system named is HL-60. Put plainly: Induction of apoptosis in human HL60 cells assessed as caspase 3 activation at 5 uM after 24 hrs by DEVDase activity assay. The format is functional, cell-based. The essentials: (§5)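 HL60 cells exposed to 5 μM for 4 or 24 h. DEVDase (effector caspase 3/7) activity measured on the DEVD peptide substrate.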
The subject of data set [7] is SH-SY5Y. Put plainly: Cytotoxicity against human SH-SY5Y at 1 to 5 uM after 72 hrs by trypan blue exclusion assay. The format is functional, cell-based. The essentials:
as §4

Data set [8] has as its system SH-SY5Y. Put plainly: Cytotoxicity against human SH-SY5Y assessed as decrease in ERK1 protein level at 5 uM after 20 hrs by Western blotting. The format is functional, cell-based. In short, it runs like this:
as §1

In data set [9] the test system is HL-60. Put plainly: Induction of apoptosis in human HL60 cells assessed as caspase 3 activation after 4 hrs by DEVDase activity assay. The format is functional, cell-based. In short, it runs like this:
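HL60 cells treated 4 h at the indicated doses, then collected. Caspase (DEVDase) activity determined.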

In data set [10] the test system is HL-60. Put plainly: Induction of apoptosis in human HL60 cells assessed as caspase 3 activation at 5 uM after 4 hrs by DEVDase activity assay. The format is functional, cell-based. The essentials: as §5
Data set [11] has as its system SK-BR-3. Put plainly: Cytotoxicity against human SKBR3 cells after 72 hrs by MTT assay. The format is functional, cell-based. The following applies: SK-BR-3, 72 h. The essentials:
as §2

Data set [12] addresses DNA topoisomerase 2-alpha (Homo sapiens) (UniProt P11388). Put plainly: Stimulation of human recombinant topoisomerase 2alpha-mediated SV40 DNA cleavage at 10 uM after 45 mins by PAGE. The essentials: (§6)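 Cleavage assay with recombinant human DNA topoisomerase IIα, using SV40 DNA as substrate, to test for stimulation of DNA cleavage (poison activity).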
The test system of data set [13] is SH-SY5Y. Put plainly: Cytotoxicity against human SH-SY5Y assessed as p53 protein accumulation at 1 uM after 20 hrs by Western blotting. The format is functional, cell-based. In short, it runs like this:
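SH-SY5Y extracts prepared after 20 h incubation at the indicated concentrations. p53 content measured by Western blot, 50 μg protein loaded per point.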

Data set [14] has as its system SH-SY5Y. Put plainly: Cytotoxicity against human SH-SY5Y assessed as decrease in ERK2 protein level at 5 uM after 20 hrs by Western blotting. The format is functional, cell-based. In short, it runs like this:
as §1

Data set [15] deals with HL-60. Put plainly: Cytotoxicity against human HL60 cells after 24 hrs by dye exclusion assay. The conditions noted are these: HL-60, 24 h.
The test system of data set [16] is SH-SY5Y. Put plainly: Cytotoxicity against human SH-SY5Y assessed as cell viability at 5 uM after 20 hrs by trypan blue exclusion assay. The format is functional. The conditions noted are these: read-out: Activity. In short, it runs like this:
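SH-SY5Y cells exposed to 5 μM for 20 h. Viable cell fraction assessed by dye exclusion.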

Data set [17] concerns Calf thymus DNA. Put plainly: Displacement of ethidium bromide from calf thymus DNA by fluorescence assay. The format is nucleic-acid assay, Bos taurus. The following applies: for Kapp: Bos taurus. The essentials: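 Fluorometric intercalator displacement. EC50 is the drug concentration that cuts DNA-bound ethidium fluorescence by 50%, given as the mean of three determinations ± SEM. Apparent binding constant is calculated taking the ethidium binding constant as 10^7 M-1.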

For data set [18], the system named is SH-SY5Y. Put plainly: Induction of apoptosis in human SH-SY5Y cells assessed as caspase 3 activation at 5 uM after 24 hrs by DEVDase activity assay. The format is functional, cell-based. The essentials:
as §3

In data set [19] the test system is SH-SY5Y. Put plainly: Cytotoxicity against human SH-SY5Y assessed as decrease in ERK2 phosphorylation at 5 uM after 20 hrs by Western blotting. The format is functional, cell-based. In short, it runs like this: as §1
Data set [20] concerns the target DNA topoisomerase 2-alpha (Homo sapiens) (UniProt P11388). Put plainly: Stimulation of human recombinant topoisomerase 2alpha-mediated SV40 DNA cleavage at 50 uM after 45 mins by PAGE. In short, it runs like this:
as §6

In data set [21] the test system is SH-SY5Y. Put plainly: Cytotoxicity against human SH-SY5Y assessed as cell survival at 1 uM after 72 hrs by trypan blue exclusion assay. The conditions noted are these: read-out: Survival. The format is functional. In short, it runs like this:
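SH-SY5Y neuroblastoma cells incubated with compound at 1 to 5 μM for the indicated times, including 24 h and 72 h. Viable cells were then counted by dye exclusion and expressed as cell survival.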

Data set [22] concerns H9c2. Put plainly: Induction of apoptosis in rat H9c2 cells assessed as caspase 3 activation at 5 uM after 24 hrs by DEVDase activity assay. The format is cell-based. The conditions noted are these: h9c2, 24 h. The essentials:
as §3

Data set [23] relates to CCRF-CEM. Put plainly: Cytotoxicity against human CCRF-CEM cells at 10 uM after 72 hrs by MTT assay. The format is functional, cell-based. In short, it runs like this: as §2
Data set [24] concerns SK-BR-3. Put plainly: Cytotoxicity against human SKBR3 cells at 10 uM after 72 hrs by MTT assay. The format is functional, cell-based. The essentials:
as §2

For data set [25], the system named is SH-SY5Y. Put plainly: Cytotoxicity against human SH-SY5Y at 1 uM after 24 hrs by trypan blue exclusion assay. The format is functional, cell-based. The essentials:
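SH-SY5Y cells given 1 μM. Viability at 24 h scored by dye exclusion.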

The test system of data set [26] is SH-SY5Y. Put plainly: Cytotoxicity against human SH-SY5Y assessed as p53 protein accumulation at 5 uM after 20 hrs by Western blotting. The format is functional, cell-based. The essentials: as §1

pEC50, pIC50: −log10 of the molar value. Activity calls are given as the source filed them. No cut-off for these calls is given here.

Sequence of DNA topoisomerase 2-alpha (Homo sapiens) (P11388 whole entry): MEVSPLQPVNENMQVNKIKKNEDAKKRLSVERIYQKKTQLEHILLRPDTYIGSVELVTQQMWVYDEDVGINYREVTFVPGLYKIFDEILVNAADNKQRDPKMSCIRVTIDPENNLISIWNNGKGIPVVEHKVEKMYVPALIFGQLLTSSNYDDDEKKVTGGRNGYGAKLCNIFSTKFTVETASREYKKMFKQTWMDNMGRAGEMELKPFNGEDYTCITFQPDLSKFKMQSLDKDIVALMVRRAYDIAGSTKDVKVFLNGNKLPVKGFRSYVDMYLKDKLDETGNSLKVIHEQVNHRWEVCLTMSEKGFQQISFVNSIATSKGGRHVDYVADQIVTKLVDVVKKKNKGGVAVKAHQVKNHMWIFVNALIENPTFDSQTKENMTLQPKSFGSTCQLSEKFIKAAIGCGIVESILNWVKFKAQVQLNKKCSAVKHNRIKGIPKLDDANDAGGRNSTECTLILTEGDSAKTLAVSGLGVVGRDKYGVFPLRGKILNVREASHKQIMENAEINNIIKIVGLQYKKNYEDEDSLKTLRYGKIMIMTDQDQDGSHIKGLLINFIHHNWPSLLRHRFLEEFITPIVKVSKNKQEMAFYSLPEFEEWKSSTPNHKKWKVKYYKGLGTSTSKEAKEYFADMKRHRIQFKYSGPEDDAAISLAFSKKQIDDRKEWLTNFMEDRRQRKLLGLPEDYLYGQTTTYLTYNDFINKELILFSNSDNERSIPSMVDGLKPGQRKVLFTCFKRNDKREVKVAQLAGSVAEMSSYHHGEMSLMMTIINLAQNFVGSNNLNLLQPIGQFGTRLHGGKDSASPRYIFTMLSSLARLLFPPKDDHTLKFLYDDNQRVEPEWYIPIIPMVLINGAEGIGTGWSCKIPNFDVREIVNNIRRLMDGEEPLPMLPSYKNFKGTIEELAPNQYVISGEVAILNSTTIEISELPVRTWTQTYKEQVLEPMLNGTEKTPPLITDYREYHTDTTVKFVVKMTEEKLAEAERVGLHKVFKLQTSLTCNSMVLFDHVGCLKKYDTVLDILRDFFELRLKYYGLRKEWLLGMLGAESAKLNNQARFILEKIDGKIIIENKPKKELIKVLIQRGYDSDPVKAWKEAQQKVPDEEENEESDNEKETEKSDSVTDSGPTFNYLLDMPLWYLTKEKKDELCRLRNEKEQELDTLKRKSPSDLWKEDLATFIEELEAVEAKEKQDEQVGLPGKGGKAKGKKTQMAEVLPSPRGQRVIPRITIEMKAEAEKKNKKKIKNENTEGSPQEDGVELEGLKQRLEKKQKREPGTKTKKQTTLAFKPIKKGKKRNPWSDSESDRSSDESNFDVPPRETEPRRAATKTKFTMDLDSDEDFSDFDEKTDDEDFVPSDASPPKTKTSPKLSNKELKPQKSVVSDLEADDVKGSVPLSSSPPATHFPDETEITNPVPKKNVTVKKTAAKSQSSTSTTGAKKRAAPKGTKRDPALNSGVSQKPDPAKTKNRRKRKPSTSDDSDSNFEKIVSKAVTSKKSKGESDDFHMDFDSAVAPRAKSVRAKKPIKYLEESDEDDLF

Regarding `COc1ccccc1CNCCN1C(=O)c2ccc3c4c(ccc(c24)C1=O)C(=O)N(CCNCc1ccccc1OC)C3=O`, the result in data set [1], in [3], in [4], in [6], in [7] and in data set [8] was Active. The result in data set [10], in data set [13], in data set [14], in data set [18] and in data set [19] was Active. The negative logarithm of the IC50 (pIC50) in [2] was 5.89; in data set [5], 5.85; in data set [11] it was 6.15; in [15] it was 6.05. In addition, the Activity result in data set [9] was “Dose-dependent effect”; in data set [22] it was “Active”. For the same compound, the result in data set [12] and in data set [20] was inactive. Besides, the viability at 5 µM in [16] worked out at 70%. In addition, the pEC50 in [17] was 7.03. Further, in [17], the Kapp was found to be 2.72 ×10⁸ /M. The viability at 1 µM in data set [21] is 60%.

Turning to `COc1ccccc1CNCCCCCCN1C(=O)c2cccc3cccc(c23)C1=O`, the outcome in data set [23] and in data set [24] was inactive.

Consider `COc1ccccc1CNCCCCCCCCN1C(=O)c2ccc3c4c(ccc(c24)C1=O)C(=O)N(CCCCCCCCNCc1ccccc1OC)C3=O`, for which the values for the pIC50 in data set [2] and in [11] were 5.80 and 6.00, respectively.

Take `COc1ccccc1CNCCCCN1C(=O)c2cccc3cccc(c23)C1=O`: the pIC50 in data set [2] was 5.49; in data set [11] it was 5.77.

Turning to `COc1ccccc1CNCCCCCCCCCN1C(=O)c2ccc3c4c(ccc(c24)C1=O)C(=O)N(CCCCCCCCCNCc1ccccc1OC)C3=O`, the negative-log IC50 (pIC50) in [2] was 5.85; in [11], 6.40.

As to `COc1ccccc1CNCCCCCCCN1C(=O)c2ccc3c4c(ccc(c24)C1=O)C(=O)N(CCCCCCCNCc1ccccc1OC)C3=O`, the negative logarithm of the IC50 (pIC50) in [2] was 5.60; in data set [11], 5.77.

As for `COc1ccccc1CNCCCCCCN1C(=O)c2ccc3c4c(ccc(c24)C1=O)C(=O)N(CCCCCCNCc1ccccc1OC)C3=O`, the values for the pIC50 in data set [2] and in data set [11] were 5.66 and 5.92, respectively.

For the compound `COc1ccccc1CNCCCCCCCCCCN1C(=O)c2cccc3cccc(c23)C1=O`, the pIC50 in data set [2] is 5.10; in data set [11], 5.70.

`COc1ccccc1CNCCCN1C(=O)c2cccc3cccc(c23)C1=O`: the result in data set [23] and in data set [24] was inactive.

With `COc1ccccc1CNCCCCCN1C(=O)c2cccc3cccc(c23)C1=O`, the result in data set [23] and in data set [24] was inactive.

Take `COc1ccccc1CNCCCCN1C(=O)c2ccc3c4c(ccc(c24)C1=O)C(=O)N(CCCCNCc1ccccc1OC)C3=O`: the pIC50 in data set [2] was 6.10; in [11], 6.15.

On to `COc1ccccc1CNCCCCCCCCCN1C(=O)c2cccc3cccc(c23)C1=O`, for which the pIC50 in [2] is 5.89; in [11], 6.30. In addition, the outcome in data set [12] and in [20] was inactive.

In the case of `COc1ccccc1CNCCCCCCCN1C(=O)c2cccc3cccc(c23)C1=O`, the result in [23] and in [24] was inactive.

With `COc1ccccc1CNCCCN1C(=O)c2ccc3c4c(ccc(c24)C1=O)C(=O)N(CCCNCc1ccccc1OC)C3=O`, the outcome in [1], in data set [4], in [6], in [7], in data set [8] and in data set [10] was Active. For the same compound, the outcome in data set [14] and in data set [19] was Active. The outcome in data set [25], in data set [12] and in data set [20] was inactive. The pIC50 was 6.40 in data set [2], 5.85 in data set [5], 6.70 in data set [11] and 5.92 in data set [15]. For the same compound, the Activity entry in data set [9] is “Dose-dependent effect”. The viability at 5 µM in data set [16] was 70%. Besides, the pEC50 in data set [17] was 6.91. In addition, the Kapp in data set [17] came to 2.07 ×10⁸ /M.

`COc1ccccc1CNCCCCCCCCN1C(=O)c2cccc3cccc(c23)C1=O`: the pIC50 in [2] was 5.92; in data set [11], 5.85.

As for `COc1ccccc1CNCCCCCCCCCCN1C(=O)c2ccc3c4c(ccc(c24)C1=O)C(=O)N(CCCCCCCCCCNCc1ccccc1OC)C3=O`, the results for the negative logarithm of the IC50 (pIC50) in data set [2] and in data set [11] were 6.15 and 6.70, respectively.

`COc1ccccc1CNCCCCCN1C(=O)c2ccc3c4c(ccc(c24)C1=O)C(=O)N(CCCCCNCc1ccccc1OC)C3=O`: the pIC50 in data set [2] and in data set [11] was 5.96 throughout.

On to `CN(C)CCN1C(=O)c2cccc3cc([N+](=O)[O-])cc(c23)C1=O` [MITONAFIDE], for which the outcome in data set [1] and in data set [19] was inactive. Besides, the outcome in [6], in data set [8], in data set [10], in data set [26] and in data set [14] was Active. In data set [15], this compound showed a negative-log IC50 (pIC50) of 5.80. The viability at 5 µM in data set [16] stood at 70%. Further, the pEC50 in data set [17] is 4.94. The same compound showed a Kapp in [17] of 2.2 ×10⁶ /M.

For the compound `COc1ccccc1CNCCN1C(=O)c2cccc3cccc(c23)C1=O`, the outcome in [23], in data set [12] and in data set [20] was inactive. In data set [11], this compound gave a pIC50 of 5.70.
